From ChEMBL document CHEMBL1124429, “Heterocyclic analogues of benzamide antiarrhythmic agents” (J Med Chem, 1989)
Several values for one entry are separate records, joined by “and”; a condition that tells them apart may be missing. Identical values can stand only once.

Tests used:
Canis familiaris [1] = organism: Canis familiaris; experiment: Maximum percent change in functional refractory period (FRP) at 100 uM on Canine ventricular muscle fibre.; set-up: species or system Canis lupus familiaris, Muscle tissue
Method in brief: (§1)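 Canine right ventricular papillary muscle strips were superfused at 36 ± 0.5 °C with saline gassed with 95% O2/5% CO2. Diastolic threshold was found with 2-ms stimuli at 4000 ms cycle length, then pacing at 4× threshold for 60 min equilibration. FRP was measured at 1000 ms cycle length by S1-S2 premature stimulus after every tenth S1. Conduction time came from a bipolar electrogram. Various compound concentrations were tested, one compound per strip, with vehicle controls. Percent change from control was taken at 10 µM, or the maximum change with its concentration; for N ≥ 3, mean with range.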

Canis familiaris [2] = organism: Canis familiaris; experiment: Maximum percent change in repolarization at 10 uM concentration on Canine Purkinje fibers.; type: functional, Canis lupus familiaris, Purkinje fiber
Method in brief: (§2)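 Isolated canine Purkinje fibers were superfused with physiological saline gassed with 95% O2/5% CO2 (pH 7.35–7.40) at 36 ± 0.5 °C. Paced at 1.0 Hz with 2-ms pulses at twice diastolic threshold. After up to 1 h stabilization, compounds were tested over 10^-8 to 10^-3 M, 30 min per concentration, one compound per fiber, with vehicle controls. Intracellular microelectrodes (3 M KCl) recorded Vmax and APD95; maximum percent change from control is reported with its concentration.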

Canis familiaris [3] = organism: Canis familiaris; experiment: Percent change from control in the rate of rise of phase 0 of the action potential at 10 uM concentration on Canine Purkinje fibers.; value ranges from -20 - -3; type: organism-based, Canis lupus familiaris, Purkinje fiber; conditions: dog, in vitro
Canis familiaris [4] = organism: Canis familiaris; experiment: Percent change in repolarization at 10 Purkinje fibers.; value ranges from -13 - -3; type: functional, Canis lupus familiaris, Purkinje fiber
Method in brief: (§3)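 Canine Purkinje fibers were held in oxygenated (95% O2–5% CO2) physiological saline, pH 7.35–7.40, at 36 ± 0.5 °C and paced at 1.0 Hz with 2-ms pulses at twice diastolic threshold. Intracellular microelectrodes (3 M KCl) recorded Vmax and APD95 simultaneously. After up to 1 h of stabilization, compounds were tested from 10^-8 to 10^-3 M with 30 min per concentration. One compound per fiber, with vehicle controls. For N ≥ 3, values are the mean with the range.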

Canis familiaris [5] = organism: Canis familiaris; experiment: Maximum percent change in functional refractory period (FRP) at 10 uM on Canine ventricular muscle fibre.; set-up: species or system Canis lupus familiaris, Muscle tissue; method in brief: as §1
Canis familiaris [6] = organism: Canis familiaris; experiment: The maximum percent change in action potential (Vmax) at concentration observed (100 uM) was tested on Canine Purkinje fibers; set-up: species or system Canis lupus familiaris, Purkinje fiber; conditions: dog; method in brief: as §3
Canis familiaris [7] = organism: Canis familiaris; experiment: The maximum percent change in action potential (Vmax) at concentration observed (30 uM ) was tested on Canine Purkinje fibers; set-up: species or system Canis lupus familiaris, Purkinje fiber; conditions: dog; method in brief: as §3
Canis familiaris [8] = organism: Canis familiaris; experiment: Maximum percent change in conduction time (CT) at 100 uM concentration tested on Canine ventricular muscle fibre; type: functional, Canis lupus familiaris, Muscle tissue; method in brief: as §1
Canis familiaris [9] = organism: Canis familiaris; experiment: Maximum percent change in repolarization at 100 uM concentration on Canine Purkinje fibers.; type: functional, Canis lupus familiaris, Purkinje fiber; method in brief: as §2
Canis familiaris [10] = organism: Canis familiaris; experiment: Percent change from control in the functional refractory period (FRP) at 10 uM conc on Canine ventricular muscle fibre.; value ranges from -9-28; set-up: species or system Canis lupus familiaris, Muscle tissue; method in brief: as §1
Canis familiaris [11] = organism: Canis familiaris; experiment: Maximum percent change in conduction time (CT) at 10 uM concentration tested on Canine ventricular muscle fibre; type: functional, Canis lupus familiaris, Muscle tissue; method in brief: as §1
Canis familiaris [12] = organism: Canis familiaris; experiment: Percent change from control in conduction time (CT) at 10 uM concentration tested on Canine ventricular muscle fibre.; value ranges from -20-2; type: functional, Canis lupus familiaris, Muscle tissue; method in brief: as §1
Canis familiaris [13] = organism: Canis familiaris; experiment: Maximum percent change in repolarization at 30 uM concentration on Canine Purkinje fibers.; type: functional, Canis lupus familiaris, Purkinje fiber; method in brief: as §2
Canis familiaris [14] = organism: Canis familiaris; experiment: Percent change from control in the rate of rise of phase 0 of the action potential at 10 uM concentration on Canine Purkinje fibers.; value ranges from -17 - -7; type: organism-based, Canis lupus familiaris, Purkinje fiber; conditions: dog, in vitro
Canis familiaris [15] = organism: Canis familiaris; experiment: Percent change from control in the functional refractory period (FRP) at 10 uM conc. on Canine ventricular muscle fibre.; set-up: species or system Canis lupus familiaris, Muscle tissue; method in brief: as §1
Canis familiaris [16] = organism: Canis familiaris; experiment: Maximum percent change in conduction time (CT) at 0.1 uM concentration tested on Canine ventricular muscle fibre; type: functional, Canis lupus familiaris, Muscle tissue; method in brief: as §1
Canis familiaris [17] = organism: Canis familiaris; experiment: Percent change from control in conduction time (CT) at 10 uM concentration tested on Canine ventricular muscle fibre.; type: functional, Canis lupus familiaris, Muscle tissue; method in brief: as §1
Canis familiaris [18] = organism: Canis familiaris; experiment: Maximum percent change in functional refractory period (FRP) at 1 uM on Canine ventricular muscle fibre.; set-up: species or system Canis lupus familiaris, Muscle tissue; method in brief: as §1
Cavia porcellus = organism: Cavia porcellus; experiment: Concentration of compound which gives a 20% decrease in contractile force was tested on papillary muscle of guinea pig, activity was expressed as EC-20.; type: functional; conditions: Muscle tissue
Method in brief: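 Contractile force measured in an isolated cardiac muscle preparation. Value is the concentration giving a 20% decrease in force of contraction. NR marks that this decrease was not reached. Values come from individual experiments; for N ≥ 3, the mean is given with the range.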

Canis familiaris [19] = organism: Canis familiaris; experiment: Percent change in repolarization at 10 Purkinje fibers.; value ranges from -19 - 1; type: functional, Canis lupus familiaris, Purkinje fiber; method in brief: as §3
Canis familiaris [20] = organism: Canis familiaris; experiment: Maximum Percent change from control in the rate of rise of phase 0 of the action potential at 30 uM concentration on Canine Purkinje fibers.; set-up: species or system Canis lupus familiaris, Purkinje fiber; conditions: dog, in vitro; method in brief: as §2
Canis familiaris [21] = organism: Canis familiaris; experiment: Maximum Percent change from control in the rate of rise of phase 0 of the action potential at 100 uM concentration on Canine Purkinje fibers.; type: Canis lupus familiaris, Purkinje fiber; conditions: dog, in vitro; method in brief: as §2
Canis familiaris [22] = organism: Canis familiaris; experiment: The maximum percent change from control in the rate of rise of phase 0 of the action potential at 100 uM concentration on Canine Purkinje fibers.; set-up: species or system Canis lupus familiaris, Purkinje fiber; conditions: dog, in vitro; method in brief: as §3
Canis familiaris [23] = organism: Canis familiaris; experiment: The maximum change from control in the rate of rise of phase 0 of the action potential at 10 uM concentration on Canine Purkinje fibers.; set-up: species or system Canis lupus familiaris, Purkinje fiber; conditions: dog; method in brief: as §3
Canis familiaris [24] = organism: Canis familiaris; experiment: Percent change in repolarization at 10 Purkinje fibers.; type: functional, Canis lupus familiaris, Purkinje fiber; method in brief: as §3
Canis familiaris [25] = organism: Canis familiaris; experiment: Percent change from control in the rate of rise of phase 0 of the action potential at 10 uM concentration on Canine Purkinje fibers; value ranges from 8.0-4.0; set-up: species or system Canis lupus familiaris, Purkinje fiber; conditions: dog
Canis familiaris [26] = organism: Canis familiaris; experiment: Maximum percent change in conduction time (CT) at 1 uM concentration tested on Canine ventricular muscle fibre; type: functional, Canis lupus familiaris, Muscle tissue; method in brief: as §1
Canis familiaris [27] = organism: Canis familiaris; experiment: Percent change from control in the functional refractory period (FRP) at 10 uM concentration on Canine ventricular muscle fibre; value ranges from 2-17; set-up: species or system Canis lupus familiaris, Muscle tissue; method in brief: as §1
Canis familiaris [28] = organism: Canis familiaris; experiment: Maximum percent change in functional refractory period (FRP) at 100 uM on Canine ventricular muscle fibre; value ranges from 7-26; set-up: species or system Canis lupus familiaris, Muscle tissue; method in brief: as §1
Canis familiaris [29] = organism: Canis familiaris; experiment: Percent change from control in conduction time (CT) at 10 uM concentration tested on Canine ventricular muscle fibre; value ranges from -12.0-2.0; type: functional, Canis lupus familiaris, Muscle tissue; method in brief: as §1

CCN(CC)CCCNC(=O)c1cccc2[nH]ccc12
FRP (Canis familiaris [1]): 36%
APD95 (Canis familiaris [2]): -3%
Vmax (Canis familiaris [3]): -11.3%
APD95 (Canis familiaris [4]): -7.7%
FRP (Canis familiaris [5]): 11%
Vmax (Canis familiaris [6]): -31%
Vmax (Canis familiaris [7]): -15% and -39%
CT (Canis familiaris [8]): 12%
APD95 (Canis familiaris [9]): -26%
FRP (Canis familiaris [10]): 10%
CT (Canis familiaris [11]): -7%
CT (Canis familiaris [12]): -8.8%
APD95 (Canis familiaris [13]): -22%

CCN(CC)CCCNC(=O)c1cc2cccc(O)c2[nH]1
FRP (Canis familiaris [1]): 19%
Vmax (Canis familiaris [14]): -11%
FRP (Canis familiaris [15]): 9%
CT (Canis familiaris [16]): -8%
CT (Canis familiaris [17]): -3%
FRP (Canis familiaris [18]): 8%
APD95 (Canis familiaris [9]): -53%
CT (Canis familiaris [11]): -23%
EC20 (Cavia porcellus): 36 µM
APD95 (Canis familiaris [19]): -10%
APD95 (Canis familiaris [13]): -14%
Vmax (Canis familiaris [20]): -20% and -26%
Vmax (Canis familiaris [21]): -45%

CCN(CC)CCNC(=O)c1ccc(N)cc1 [PROCAINAMIDE]
Vmax (Canis familiaris [22]): -10%
Vmax (Canis familiaris [23]): 4%
APD95 (Canis familiaris [24]): -1%
APD95 (Canis familiaris [2]): 1%
Vmax (Canis familiaris [25]): -1.5%
CT (Canis familiaris [8]): 4%
CT (Canis familiaris [26]): 5%
APD95 (Canis familiaris [9]): 3%
FRP (Canis familiaris [27]): 8.7%
FRP (Canis familiaris [28]): 14.3%
CT (Canis familiaris [29]): -3%
